Data set [1] deals with proteomes of cancer cell lines. The data set is described as follows: in situ proteomic reactivity by gel-based ABPP in cancer cells. Type of data set: cell-based, human. The following applies: in situ treatment with 1 μM probe, cancer cells (SW620 and others).
A short description of data set [2]: cytotoxicity, Sulforhodamine B assay, EGFR-independent cell lines. Type of data set: cell-based. The following applies: human (MDA-MB-435S, SW620), mouse (NIH3T3).
Data set [3] in a line: time course of compound concentrations in A431 cells. Type of data set: in vitro ADME, human. The conditions noted are these: relative cellular concentrations.
For the next data set, the system named is mouse spleen proteomes. Put plainly: in vivo proteome reactivity, gel-based ABPP of mouse spleen. The conditions noted are these: mice, 10 or 20 mg/kg, i.p., 1 hr. The procedure, abridged:
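C57BL/6 mice dosed i.p. in saline/EtOH/DMSO/Cremophor EL 17:1:1:1 (10 μL g−1). Inhibitor (20 mg/kg) or vehicle for 1 hr, then probe (10 or 20 mg/kg) for 1 hr; isoflurane, cervical dislocation. Tissues were DPBS-washed and bead-homogenized, spun at 1,500 × g, then 100,000 × g for 45 min (membrane/cytosolic) and set to 2 mg/mL. Rhodamine-azide click, SDS-PAGE, in-gel fluorescence.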

The results in this text go back to article PMC4138289 (Nature chemical biology, 2014).

As to `C#CCOc1cc2ncnc(Nc3ccc(F)c(Cl)c3)c2cc1NC(=O)CCCN(C)C` [Probe 13], in data set [1], the time-dependent proteomic reactivity result was “Negligible time-dependent proteomic reactivity”.

As for `CN(C)C/C=C/C(=O)Nc1cc2c(Nc3ccc(F)c(Cl)c3)ncnc2cc1O[C@H]1CCOC1` [afatinib, reference compound], the IC50 at 72 h in data set [2] lay within 700 to 2200 nM. For the same molecule, the “stability / accumulation of compound in cells” value in data set [3] was “more prolonged accumulation in cells”.

As for `C#Cc1cccc(Oc2ccc(-c3nn([C@@H]4CCCN(C(=O)C=C)C4)c4ncnc(N)c34)cc2)c1` [Probe 4], the “in vivo proteomic reactivity” value in the data set on mouse spleen proteomes is listed as “higher proteomic reactivity than probe 6”.

By IC50 is commonly meant the concentration at which inhibition is half-maximal. Low readings indicate greater potency, high ones weaker potency.
